Experimental findings from ChEMBL document CHEMBL1949639, “New losartan-hydrocaffeic acid hybrids as antihypertensive-antioxidant dual drugs: Ester, amide and amine linkers” (2012) are described below.

The structures appear in SMILES notation.

Test [1] is described as follows: Antioxidant activity assessed as trolox equivalent of ABTS radical scavenging activity relative to control. The test is classed as functional. Summed up:
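Metmyoglobin/H2O2 oxidation of ABTS to its radical, read as absorbance at 600 nm in 96-well format. Samples taken from K2CO3-solubilised stocks diluted in PBS. Activity expressed as TEAC: the concentration (mM) giving the same percentage change in ABTS radical absorbance as 1 mM Trolox.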

A short description of test [2]: Antihypertensive activity against angiotensin-2-induced cell contraction in Wistar rat VSMC assessed as changes in planar cell surface area after 30 mins by planimetric technique. The test is classed as functional. Summed up: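 VSMC from thoracic aortas of Wistar rats, collagenase-digested, grown in DMEM/Ham's F-12 with 10% foetal calf serum at 37 °C, 5% CO2, used at passages 3–5. Cells in Tris-glucose buffer pH 7.45 with angiotensin II plus compound, […], for 30 min. Photographed at 0 and 30 min, planar surface area by planimetry. 4–8 cells per experiment, mean of 5 experiments gives percent inhibition of contraction.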

The next test has as its system Rattus norvegicus. Nature of the test: Antihypertensive activity in Wistar rat assessed as decrease of L-NAME-induced systolic arterial pressure at 20 mg/kg, po administered with drinking water qd for 3 days by sphygmomanometer. The test is classed as functional, Artery. The settings on record: dose 30 mg/kg, in the assay text read “30 mg/kg” for “20 mg/kg”. Summed up:
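Two-month-old male Wistar rats received L-NAME in drinking water (20 mg/kg/day). After one week, losartan (20 mg/kg/day) or hybrids (30 mg/kg/day) were given daily in drinking water for three days. At least six animals per group. Arterial pressure measured in conscious rats by tail-cuff sphygmomanometer.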

For `O=C(O)CCc1ccc(O)c(O)c1` [DIHYDROCAFFEIC ACID], in test [1], the Ratio was 0.36. The “inhibition (INH)” value in test [2] is 85%.

For the molecule `COc1cc(C(=O)O)ccc1O`, the Ratio in test [1] stood at 0.202.

In the case of `COc1cc(C(=O)O)cc(OC)c1O`, the Ratio in test [1] turned out to be 1.07.

For the molecule `CCCCc1nc(Cl)c(C(=O)O)n1Cc1ccc(-c2ccccc2-c2nn[nH]n2)cc1`, the Ratio in test [1] worked out at 0.03.

Consider `O=C(O)/C=C/c1ccc(O)c(O)c1`, for which the Ratio in test [1] is 0.2.

Regarding `O=C(O)c1ccc(O)c(O)c1`, in test [1], the Ratio stood at 0.153.

As to `CCCCc1nc(C(=O)OCCCc2ccc(O)c(O)c2)c(Cl)n1Cc1ccc(-c2ccccc2-c2nn[nH]n2)cc1`, the Ratio in test [1] came out at 0.24. Also, the “inhibition (INH)” value in test [2] is reported as 95%. Besides, in the test on Rattus norvegicus, the Activity was found to be 14 mmHg.

As to `CC[C@H](C)[C@H](NC(=O)[C@H](Cc1ccc(O)cc1)NC(=O)[C@@H](NC(=O)[C@H](CCCNC(=N)N)NC(=O)[C@@H](N)CC(=O)O)C(C)C)C(=O)N[C@@H](Cc1cnc[nH]1)C(=O)N1CCC[C@H]1C(=O)N[C@@H](Cc1ccccc1)C(=O)O` [ANGIOTENSIN II], the “inhibition (INH)” value in test [2] was 82%.

Take `CC(C)(C)c1cc(CC(=O)O)cc(C(C)(C)C)c1O`: in test [1], the Ratio is 1.06.

Regarding `CCCCc1nc(Cl)c(CNC(=O)CCc2ccc(O)c(O)c2)n1Cc1ccc(-c2ccccc2-c2nn[nH]n2)cc1`, in test [1], the Ratio is 0.27. Besides, the “inhibition (INH)” value in test [2] is given as 90%. Besides, the Activity in the test with Rattus norvegicus was determined as 13 mmHg.

`CCCCc1nc(Cl)c(CO)n1Cc1ccc(-c2ccccc2-c2nnn[nH]2)cc1` [LOSARTAN]: the Ratio in test [1] came to 0.03. Moreover, the “inhibition (INH)” value in test [2] is reported as 93%. Also, in the test on Rattus norvegicus, the Activity worked out at 13 mmHg.

For the molecule `CCCCc1nc(Cl)c(COC(=O)CCc2ccc(O)c(O)c2)n1Cc1ccc(-c2ccccc2-c2nnn[nH]2)cc1`, the Ratio in test [1] was found to be 0.31. In test [2], the “inhibition (INH)” value was determined as 94%. Besides, the Activity with Rattus norvegicus is on record as 29 mmHg.

For `CC(C)(C)c1cc(C(=O)O)cc(C(C)(C)C)c1O`, in test [1], the Ratio was determined as 0.181.

Consider `CCCCc1nc(Cl)c(C(=O)OCCCc2ccc(O)c(O)c2)n1Cc1ccc(-c2ccccc2-c2nn[nH]n2)cc1`, for which the Ratio in test [1] was determined as 0.1. Further, in test [2], the “inhibition (INH)” value was 88%. Besides, the Activity in the test on Rattus norvegicus is 9 mmHg.

Turning to `CCCCc1nc(Cl)c(CNCCCc2ccc(O)c(O)c2)n1Cc1ccc(-c2ccccc2-c2nn[nH]n2)cc1`, the Ratio in test [1] stood at 0.13. Also, the “inhibition (INH)” value in test [2] was 92%.

For `CCCCc1nc(Cl)c(C(=O)NCCCc2ccc(O)c(O)c2)n1Cc1ccc(-c2ccccc2-c2nn[nH]n2)cc1`, in test [1], the Ratio was 0.17. The “inhibition (INH)” value in test [2] was found to be 93%. Besides, the Activity with Rattus norvegicus is 1 mmHg.
